Experimental data of several laboratories.
Each line is one published result; the experiments were not run side by side.
Read-out: cell growth or viability

SMILES	cell line	method	time	setting	IC50 [µM]
COc1c(C)c2c(c(O)c1C/C=C(\C)CCC(=O)O)C(=O)OC2	JIMT-1				1.15
CC[C@H](C)[C@H](NC(=O)[C@H](CCCCN)NC(=O)[C@H](CCCCN)NC(=O)[C@H](CC(C)C)NC(=O)[C@H](CC(C)C)NC(=O)[C@H](CCCCN)NC(=O)[C@H](CCCCN)NC(=O)[C@H](CC(C)C)NC(=O)[C@H](CCCCN)NC(=O)[C@H](CCCCN)NC(=O)[C@@H](N)CC(C)C)C(=O)N[C@@H](CCCCN)C(=O)N[C@@H](CCCNC(=N)N)C(N)=O	A549	MTT	24 h		> 500
CC[C@H](C)[C@H](NC(=O)CN)C(=O)NCC(=O)N[C@@H](C)C(=O)N[C@H](C(=O)N[C@@H](CC(C)C)C(=O)N[C@@H](CCCCN)C(=O)N[C@H](C(=O)N[C@@H](CC(C)C)C(=O)N[C@H](C(=O)N[C@H](C(=O)NCC(=O)N[C@@H](CC(C)C)C(=O)N1CCC[C@H]1C(=O)N[C@@H](C)C(=O)N[C@@H](CC(C)C)C(=O)N[C@H](C(=O)N[C@@H](CO)C(=O)N[C@@H](Cc1c[nH]c2ccccc12)C(=O)N[C@H](C(=O)N[C@@H](CCCCN)C(=O)N[C@@H](CCCNC(=N)N)C(=O)N[C@@H](CCCCN)C(=O)N[C@@H](CCCNC(=N)N)C(=O)N[C@@H](CCC(N)=O)C(=O)N[C@@H](CCC(N)=O)C(N)=O)[C@@H](C)CC)[C@@H](C)CC)[C@@H](C)O)[C@@H](C)O)C(C)C)C(C)C	IPEC-J2	MTT	24 h		8.58
N.N.[Cl][Pt][Cl]	MEG-01	ATP luminescence	72 h		5.17
S=P1(c2ccccc2)CCCCC1	PC-3	MTT	72 h		> 100
CC[C@H](C)[C@H](NC(=O)[C@H](CCCNC(=N)N)NC(=O)CNC(=O)[C@H](CCCCN)NC(=O)[C@H](CCCNC(=N)N)NC(=O)[C@H](CCCNC(=N)N)NC(=O)[C@H](CC(C)C)NC(=O)[C@H](CCC(N)=O)NC(=O)CNC(=O)[C@H](CCCCN)NC(=O)[C@@H](N)CCSC)C(=O)N[C@@H](CCCNC(=N)N)C(N)=O	A549	MTT	24 h		> 500
N.N.[Cl][Pt][Cl]	NIH3T3		96 h		6.78
COc1cc(C(=O)c2nc(-c3cccc4ncccc34)c[nH]2)cc(OC)c1OC	PC-3	MTS	72 h		> 1
CC(C)[C@H](NC(=O)[C@H](CCCCN)NC(=O)[C@H](Cc1c[nH]c2ccccc12)NC(=O)[C@H](Cc1c[nH]c2ccccc12)NC(=O)[C@H](CCCNC(=N)N)NC(=O)[C@H](Cc1c[nH]c2ccccc12)NC(=O)[C@H](CCCNC(=N)N)NC(=O)[C@@H](N)CCCNC(=N)N)C(=O)N[C@@H](Cc1c[nH]cn1)C(=O)N[C@@H](Cc1c[nH]c2ccccc12)C(=O)N[C@@H](Cc1c[nH]cn1)C(=O)N[C@@H](CCC(=O)O)C(=O)N[C@@H](Cc1c[nH]c2ccccc12)C(N)=O	A549	MTT	24 h		> 500
CC(=N)S	NIH3T3		96 h	3D culture	332
COc1cc(C(=O)c2nc(-c3cccc4[nH]ccc34)c[nH]2)cc(OC)c1OC	PC-3	MTS	72 h		~0.0013
CC[C@H](C)[C@H](NC(=O)[C@H](CCCNC(=N)N)NC(=O)[C@H](CCCNC(=N)N)NC(=O)[C@H](CCCCN)NC(=O)[C@H](CCCNC(=N)N)NC(=O)[C@H](CCCNC(=N)N)NC(=O)[C@H](CCCNC(=N)N)NC(=O)[C@H](CC(C)C)NC(=O)[C@H](CCCNC(=N)N)NC(=O)CNC(=O)[C@H](CCSC)NC(=O)[C@@H](N)CCSC)C(=O)N[C@@H](CCCCN)C(N)=O	A549	MTT	24 h		> 500
COc1cc(C(=O)c2nc(-c3cccc4occc34)c[nH]2)cc(OC)c1OC	PC-3	MTS	72 h		0.0614
CC(C)[C@H](NC(=O)[C@H](CCCCN)NC(=O)[C@H](Cc1c[nH]c2ccccc12)NC(=O)[C@H](Cc1c[nH]c2ccccc12)NC(=O)[C@H](CCCNC(=N)N)NC(=O)[C@H](Cc1c[nH]c2ccccc12)NC(=O)[C@H](Cc1c[nH]cn1)NC(=O)[C@@H](N)CCCNC(=N)N)C(=O)N[C@@H](Cc1c[nH]cn1)C(=O)N[C@@H](Cc1c[nH]c2ccccc12)C(=O)N[C@@H](CCCNC(=N)N)C(=O)N[C@@H](CCC(=O)O)C(=O)N[C@@H](Cc1c[nH]c2ccccc12)C(N)=O	A549	MTT	24 h		> 500
N.N.[Cl][Pt][Cl]	A549	MTT	48 h		5.55
COc1cc(C(=O)c2nc(-c3cccc4c3ccn4C)c[nH]2)cc(OC)c1OC	PC-3	MTS	72 h		0.0127
